The record followed here is ChEMBL document CHEMBL4020770, “Discovery of N-substituted-endo-3-(8-aza-bicyclo[3.2.1]oct-3-yl)-phenol and -phenyl carboxamide series of μ-opioid receptor antagonists” (Bioorg Med Chem Lett, 2017).

Where only a bound is given, the exact number is not on record here.

Series [1] addresses T1, Mu-type opioid receptor (Homo sapiens, UniProt P35372). Briefly: Displacement of [3H]DPN from recombinant human mu opioid receptor expressed in CHOK1 cell membranes. Put shortly: (§1)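 Competition binding with the radioligand [3H]-DPN on membranes from CHO-K1 cells stably transfected with human recombinant μ or δ opioid receptor or guinea pig κ opioid receptor. Affinity is reported as pKi.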

Series [2] deals with Kappa-type opioid receptor (Cavia porcellus, UniProt P41144). Briefly: Displacement of [3H]DPN from guinea pig kappa opioid receptor expressed in CHOK1 cell membranes. Put shortly:
as §1
(In general: In a radioligand displacement assay an active substance lowers the binding of a labelled ligand.)

In series [3] the target is Delta-type opioid receptor (Homo sapiens, UniProt P41143). Briefly: Displacement of [3H]DPN from recombinant human delta opioid receptor expressed in CHOK1 cell membranes. Put shortly:
as §1

The test system of series [4] is Liver. Briefly: Half life in dog liver microsomes. The class given is ADME, Canis lupus familiaris, microsome. The note with it: microsomes. A general note: Liver microsomes are a subcellular fraction often used to study metabolism.
Series [5] deals with T1, Mu-type opioid receptor. Briefly: Intrinsic activity at recombinant human mu opioid receptor expressed in CHOK1 cells by [35S]GTPgammaS binding assay relative to DAMGO. The class given is functional, cell-based. Put shortly:
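Membranes from CHO-K1 cells stably transfected with human recombinant μ-opioid receptor; agonist activity measured as [35S]-GTPγS binding. Maximum compound-evoked response minus basal, expressed as percentage of the maximum response evoked by DAMGO.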
In general terms: GTPγS is a poorly hydrolysed GTP analogue; its binding reports G protein activation.

In series [6] the test system is Liver. Briefly: Half life in human liver microsomes. In kind it is ADME, microsome. Conditions: microsomes.

Chain of Delta-type opioid receptor (P41143 whole entry): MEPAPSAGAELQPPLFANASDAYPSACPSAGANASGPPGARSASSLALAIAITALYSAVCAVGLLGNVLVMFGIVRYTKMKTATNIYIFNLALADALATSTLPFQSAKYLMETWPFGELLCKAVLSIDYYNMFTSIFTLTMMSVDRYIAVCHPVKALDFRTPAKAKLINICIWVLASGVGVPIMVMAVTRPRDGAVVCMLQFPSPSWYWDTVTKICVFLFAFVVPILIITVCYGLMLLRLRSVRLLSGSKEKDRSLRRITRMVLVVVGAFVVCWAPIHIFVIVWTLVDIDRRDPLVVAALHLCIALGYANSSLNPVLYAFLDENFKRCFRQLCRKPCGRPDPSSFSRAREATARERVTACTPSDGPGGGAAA
T1 sequence (P35372 whole entry): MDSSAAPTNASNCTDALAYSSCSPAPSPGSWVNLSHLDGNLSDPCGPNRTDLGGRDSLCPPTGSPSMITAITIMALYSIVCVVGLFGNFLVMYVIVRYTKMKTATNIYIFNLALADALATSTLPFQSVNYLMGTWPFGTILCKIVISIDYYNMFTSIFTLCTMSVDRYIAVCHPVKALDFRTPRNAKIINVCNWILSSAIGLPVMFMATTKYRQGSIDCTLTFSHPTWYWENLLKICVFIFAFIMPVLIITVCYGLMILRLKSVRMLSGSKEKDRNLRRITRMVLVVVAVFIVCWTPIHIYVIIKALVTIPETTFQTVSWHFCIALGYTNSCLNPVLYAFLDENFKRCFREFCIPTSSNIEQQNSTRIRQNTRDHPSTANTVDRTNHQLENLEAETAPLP
Chain of Kappa-type opioid receptor (P41144 whole entry): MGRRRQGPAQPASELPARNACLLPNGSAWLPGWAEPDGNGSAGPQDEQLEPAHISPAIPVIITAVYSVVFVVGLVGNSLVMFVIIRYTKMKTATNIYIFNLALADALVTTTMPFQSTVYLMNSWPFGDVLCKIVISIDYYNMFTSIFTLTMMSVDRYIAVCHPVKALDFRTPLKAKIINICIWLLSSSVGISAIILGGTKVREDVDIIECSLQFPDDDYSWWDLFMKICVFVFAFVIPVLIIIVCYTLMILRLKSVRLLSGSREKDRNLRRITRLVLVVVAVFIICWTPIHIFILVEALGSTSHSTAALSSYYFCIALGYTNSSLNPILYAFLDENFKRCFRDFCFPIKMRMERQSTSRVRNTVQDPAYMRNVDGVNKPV

As usually defined, the Ki is the equilibrium dissociation constant of an inhibitor or competing ligand from its target. On to `NC(=O)c1cccc(C2C[C@H]3CC[C@H](C2)N3CCCOc2ccccc2)c1` (some centres not stated) [listing 1 of 2 here], for which the Ki at Mu-type opioid receptor [1] was 0.00631 µM; in series [2], 0.0316 µM; in series [3], 0.1 µM. In the series on Liver [4], this compound gave a t1/2 of 6 min.

On to `CCCCCCCN1[C@@H]2CC[C@@H]1CC(c1cccc(C(N)=O)c1)C2` (some centres not stated), for which the Intrinsic activity on Mu-type opioid receptor [5] was 38%. Still for that read-out and setting: then `NC(=O)c1cccc(C2C[C@H]3CC[C@H](C2)N3CCCOc2ccccc2)c1` (some centres not stated) [listing 2 of 2 here], with 95%.

`Oc1cccc(C2CC3CCC(C2)N3CCCc2ccccc2)c1` (mixture of isomers): the Intrinsic activity at Mu-type opioid receptor [5] was 22%. For the same compound, the values for the Ki (on Mu-type opioid receptor [1]; in series [3]) were 0.000158 µM and 0.00126 µM, respectively. As for `CCCCCCCN1[C@@H]2CC[C@@H]1CC(c1cccc(C(N)=O)c1)C2` (relative stereo), the Intrinsic activity at Mu-type opioid receptor [5] came to 28%. `NC(=O)c1cccc(C2C[C@H]3CC[C@H](C2)N3CC(O)Cc2ccccc2)c1` (relative stereo): the Intrinsic activity on Mu-type opioid receptor [5] was determined as 3%. The same measure, in the same setting: then `NC(=O)c1cccc(C2C[C@H]3CC[C@H](C2)N3CCCOc2ccccc2)c1` (relative stereo), with 0%; and `Oc1cccc(C2C[C@H]3CC[C@H](C2)N3CCCc2ccccc2)c1` (relative stereo; 12a), with 22%.

The compound `Oc1cccc(C2C[C@H]3CC[C@H](C2)N3CCCc2ccccc2)c1` (relative stereo; 12b) [listing 1 of 2 here] showed a t1/2 with Liver [6] of 27 min. Further, the Ki on Mu-type opioid receptor [1] is 0.00501 µM; in series [2], 0.00794 µM; in series [3] it was 0.0631 µM. For the compound `Oc1cccc(C2C[C@H]3CC[C@H](C2)N3CCCc2ccccc2)c1` (relative stereo; 12b) [listing 2 of 2 here], at Mu-type opioid receptor [5], the Intrinsic activity was determined as 64%.

Take `CCCCCCCN1[C@@H]2CC[C@@H]1CC(c1cccc(O)c1)C2` (relative stereo; 17a): the Intrinsic activity at Mu-type opioid receptor [5] was determined as 26%. The same measure, in the same setting: then `CCCCCCCN1[C@@H]2CC[C@@H]1CC(c1cccc(O)c1)C2` (relative stereo; 17b), with 62%; and `Oc1cccc(C2C[C@H]3CC[C@H](C2)N3Cc2c(F)cccc2F)c1` (relative stereo; 18a), with 36%. Turning to `Oc1cccc(C2C[C@H]3CC[C@H](C2)N3Cc2c(F)cccc2F)c1` (relative stereo; 18b) [listing 1 of 2 here], the t1/2 is 75 min in the series on Liver [6] and 13 min in the series with Liver [4]. In addition, the Ki is 0.631 µM at Mu-type opioid receptor [1], 0.126 µM in series [2] and 2.51 µM in series [3]. With `Oc1cccc(C2C[C@H]3CC[C@H](C2)N3Cc2c(F)cccc2F)c1` (relative stereo; 18b) [listing 2 of 2 here], the Intrinsic activity at Mu-type opioid receptor [5] was found to be 48%.

On to `Oc1cccc(C2C[C@H]3CC[C@H](C2)N3CCCOc2ccccc2)c1` (relative stereo; 19a), for which the Intrinsic activity on Mu-type opioid receptor [5] came out at 9%. For `Oc1cccc(C2C[C@H]3CC[C@H](C2)N3CCCOc2ccccc2)c1` (relative stereo; 19b) [listing 1 of 2 here], the figures for the t1/2 in the series with Liver [6] and in the series on Liver [4] were 20 min and 2 min, respectively. Also, the Ki is 0.00316 µM at Mu-type opioid receptor [1], 0.02 µM in series [2] and 0.0631 µM in series [3]. With `Oc1cccc(C2C[C@H]3CC[C@H](C2)N3CCCOc2ccccc2)c1` (relative stereo; 19b) [listing 2 of 2 here], the Intrinsic activity at Mu-type opioid receptor [5] turned out to be 85%. The same measure, in the same setting: then `CC(C)(C)c1ccc(CN2[C@@H]3CC[C@@H]2CC(c2cccc(O)c2)C3)cc1` (relative stereo; 20a), with 100%; and `CC(C)(C)c1ccc(CN2[C@@H]3CC[C@@H]2CC(c2cccc(O)c2)C3)cc1` (relative stereo; 20b), with 97%; and `O=C1c2ccccc2C(=O)N1CCCCN1[C@@H]2CC[C@@H]1CC(c1cccc(O)c1)C2` (relative stereo; 21a), with 26%. For the compound `O=C1c2ccccc2C(=O)N1CCCCN1[C@@H]2CC[C@@H]1CC(c1cccc(O)c1)C2` (relative stereo; 21b), at Mu-type opioid receptor [5], the Intrinsic activity turned out to be 97%.

As to `O=C(CN1[C@@H]2CC[C@@H]1CC(c1cccc(O)c1)C2)C1CCCCC1` (relative stereo; 22a), the Intrinsic activity at Mu-type opioid receptor [5] was 33%. In the series with Liver [6], `O=C(CN1[C@@H]2CC[C@@H]1CC(c1cccc(O)c1)C2)C1CCCCC1` (relative stereo; 22b) [listing 1 of 2 here] gave a t1/2 of 13 min. The Ki on Mu-type opioid receptor [1] was 0.002 µM; in series [2] it was 0.000794 µM; in series [3] it was 0.02 µM. As to `O=C(CN1[C@@H]2CC[C@@H]1CC(c1cccc(O)c1)C2)C1CCCCC1` (relative stereo; 22b) [listing 2 of 2 here], the Intrinsic activity at Mu-type opioid receptor [5] was determined as 57%. The same measure, in the same setting: then `Oc1cccc(C2C[C@H]3CC[C@H](C2)N3CC(O)Cc2ccccc2)c1` (relative stereo; 23a), with 1%. Compound `Oc1cccc(C2C[C@H]3CC[C@H](C2)N3CC(O)Cc2ccccc2)c1` (relative stereo; 23b) [listing 1 of 2 here] came in with a t1/2 in the series with Liver [6] of over 90 min. The inhibitory constant (Ki) at Mu-type opioid receptor [1] was 0.01 µM; in series [2] it was 0.02 µM; in series [3], 0.251 µM. Consider `Oc1cccc(C2C[C@H]3CC[C@H](C2)N3CC(O)Cc2ccccc2)c1` (relative stereo; 23b) [listing 2 of 2 here], for which the Intrinsic activity on Mu-type opioid receptor [5] was determined as 36%. Regarding `NC(=O)c1cccc(C2C[C@H]3CC[C@H](C2)N3CCCc2ccccc2)c1` (relative stereo; 24a), the Intrinsic activity at Mu-type opioid receptor [5] was determined as 24%. The same measure, in the same setting: then `NC(=O)c1cccc(C2C[C@H]3CC[C@H](C2)N3CCCc2ccccc2)c1` (relative stereo; 24b), with 48%; and `NC(=O)c1cccc(C2C[C@H]3CC[C@H](C2)N3Cc2c(F)cccc2F)c1` (relative stereo; 26a), with 26%; and `NC(=O)c1cccc(C2C[C@H]3CC[C@H](C2)N3Cc2c(F)cccc2F)c1` (relative stereo; 26b), with 19%. As for `CC(C)(C)c1ccc(CN2[C@@H]3CC[C@@H]2CC(c2cccc(C(N)=O)c2)C3)cc1` (relative stereo; 28a), the Intrinsic activity at Mu-type opioid receptor [5] is 92%. As to `CC(C)(C)c1ccc(CN2[C@@H]3CC[C@@H]2CC(c2cccc(C(N)=O)c2)C3)cc1` (relative stereo; 28b) [listing 1 of 2 here], the values for the Ki (at Mu-type opioid receptor [1]; in series [2]; in series [3]) were 0.01 µM, 0.0316 µM and 0.2 µM, respectively. As to `CC(C)(C)c1ccc(CN2[C@@H]3CC[C@@H]2CC(c2cccc(C(N)=O)c2)C3)cc1` (relative stereo; 28b) [listing 2 of 2 here], at Mu-type opioid receptor [5], the Intrinsic activity was found to be 73%. The same measure, in the same setting: then `NC(=O)c1cccc(C2C[C@H]3CC[C@H](C2)N3CCCCN2C(=O)c3ccccc3C2=O)c1` (relative stereo; 29a), with 0%. In the case of `NC(=O)c1cccc(C2C[C@H]3CC[C@H](C2)N3CCCCN2C(=O)c3ccccc3C2=O)c1` (relative stereo; 29b) [listing 1 of 2 here], the values for the inhibitory constant (Ki) (at Mu-type opioid receptor [1]; in series [3]) were 0.0316 µM and 0.2 µM, respectively. In the series with Liver [4], this compound had a t1/2 of 11 min. On to `NC(=O)c1cccc(C2C[C@H]3CC[C@H](C2)N3CCCCN2C(=O)c3ccccc3C2=O)c1` (relative stereo; 29b) [listing 2 of 2 here], for which the Intrinsic activity at Mu-type opioid receptor [5] worked out at 75%. On the same count and under the same terms, then `NC(=O)c1cccc(C2C[C@H]3CC[C@H](C2)N3CC(=O)C2CCCCC2)c1` (relative stereo; 30a), with 41%; and `NC(=O)c1cccc(C2C[C@H]3CC[C@H](C2)N3CC(=O)C2CCCCC2)c1` (relative stereo; 30b), with 93%; and `NC(=O)c1cccc(C2C[C@H]3CC[C@H](C2)N3CC(O)Cc2ccccc2)c1` (stereo in doubt; 31b), with 39%.
